The text below walks through data of ChEMBL document CHEMBL1122206, “Use of adenine nucleotide derivatives to assess the potential of exo-active-site-directed reagents as species- or isozyme-specific enzyme inactivators. 5. Interactions of adenosine 5'-triphosphate derivatives with rat pyruvate kinases, Escherichia coli thymidine kinase, and yeast and rat …” (1982).

The target of assay [1] is T1, Hexokinase-2 (Rattus norvegicus) (UniProt P27881).
T1 sequence (whole entry): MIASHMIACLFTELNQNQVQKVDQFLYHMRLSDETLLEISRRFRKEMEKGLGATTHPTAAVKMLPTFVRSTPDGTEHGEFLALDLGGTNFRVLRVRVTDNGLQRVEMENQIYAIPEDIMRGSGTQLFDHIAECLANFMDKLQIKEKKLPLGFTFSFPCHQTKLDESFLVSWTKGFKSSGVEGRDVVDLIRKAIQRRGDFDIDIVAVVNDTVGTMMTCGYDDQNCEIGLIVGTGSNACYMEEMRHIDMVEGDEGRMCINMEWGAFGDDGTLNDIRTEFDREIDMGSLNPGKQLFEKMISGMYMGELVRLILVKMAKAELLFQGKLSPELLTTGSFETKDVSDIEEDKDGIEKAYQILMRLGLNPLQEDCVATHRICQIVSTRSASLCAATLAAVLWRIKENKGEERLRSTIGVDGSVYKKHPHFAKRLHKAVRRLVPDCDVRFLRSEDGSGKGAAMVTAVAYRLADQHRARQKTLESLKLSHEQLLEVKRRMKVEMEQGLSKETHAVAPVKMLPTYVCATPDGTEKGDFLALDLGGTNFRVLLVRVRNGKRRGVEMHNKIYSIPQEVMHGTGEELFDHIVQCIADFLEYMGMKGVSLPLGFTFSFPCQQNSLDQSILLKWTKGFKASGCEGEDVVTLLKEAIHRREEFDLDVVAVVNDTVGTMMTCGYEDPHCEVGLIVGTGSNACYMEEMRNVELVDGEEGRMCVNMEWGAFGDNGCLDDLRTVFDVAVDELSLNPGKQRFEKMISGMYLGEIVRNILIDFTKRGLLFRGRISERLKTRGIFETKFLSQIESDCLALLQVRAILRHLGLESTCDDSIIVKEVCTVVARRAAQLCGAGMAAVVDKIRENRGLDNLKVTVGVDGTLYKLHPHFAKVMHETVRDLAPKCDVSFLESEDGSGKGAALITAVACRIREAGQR
The assay is described as follows: Time dependent inhibition of hexokinase 2 activity after 6 h, at 5 mM compound.

A short description of assay [2]: Compound was tested for substrate constants with yeast hexokinase. Maximal velocity Vmax was reported. In a few lines:
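Hexokinase KM and Vmax taken from linear double-reciprocal plots of initial velocity vs. nucleotide level. Assays at 22 °C, coupled to glucose-6-phosphate dehydrogenase (A340), in 0.05 M Tris-HCl pH 7.6 with 6.6 mM MgCl2, 10 mM glucose and 0.93 mM NADP. Yeast HK was isoelectric-focused. Rat HK I and III came from liver, HK II from muscle (male Sprague-Dawley).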

The inhibition is the percentage by which the read-out fell short of the control. Lower therefore signals a response near the control.

`Nc1ncnc2c1ncn2[C@@H]1O[C@H](COP(=O)(O)OP(=O)(O)OP(=O)(O)O)[C@@H](O)[C@H]1O`: the inhibition in assay [1] was found to be 0%. In addition, the Vmax in assay [2] is 100%.
